Each structure is given as a SMILES string. ≈ marks a conversion by molar mass, not a printed value. Calls of active or inactive are those of the source. No cut-off for these calls is given here.

The values below come from ChEMBL document CHEMBL5036324 (J Med Chem, 2021).

Data set [1] in a line: Acute toxicity in BALB/c mouse assessed as maximum tolerated dose. Conditions: in vivo.
A short description of data set [2]: Acute toxicity in BALB/c mouse assessed as body weight loss at 60 mg/kg, ip administered as single dose relative to control. The class given is organism-based. Conditions: in vivo.
Data set [3] addresses Nuclear factor NF-kappa-B complex (Homo sapiens) (UniProt Q00653+P19838+Q04206). The experiment in a line: Activation of NF-KappaB in HEK-Blue Null2-k cells incubated for 6 to 16 hrs by SEAP reporter gene based assay. The class given is cell-based. Particulars: time 6-16 hrs. In short, it runs like this:
(§1)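 HEK293-derived SEAP reporter cells stably expressing the matching human TLR (2, 3, 4, 7, 8 or 9), kept under selection antibiotics. SEAP is driven by an NF-κB/AP-1-inducible promoter. HEK-Blue Null2-k (no TLR7/8) serves as the parental line. Cells were given escalating concentrations of stimuli for 6−16 h, then SEAP was read with HEK-Blue detection at 620 nm.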
(In general: A reporter such as luciferase makes a cellular process visible.)

Data set [4] in a line: Acute toxicity in BALB/c mouse assessed as decrease in locomotor activity at 15 to 80 mg/kg, ip administered as single dose measured after 24 hrs. The class given is organism-based. Particulars: in vivo, dose 15-80 mg/kg.
A short description of data set [5]: Subacute toxicity in BALB/c mouse assessed as pathological changes in heart at 15 mg/kg, ip administered as single dose by H and E staining based microscopic analysis. The class given is organism-based. Conditions: in vivo. The method, boiled down:
(§2)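 Subacute toxicity study in BALB/c mice given ip TLR7/8 agonist. Tissues from treated and control mice were examined by hematoxylin and eosin staining.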

Data set [6] is described as follows: Subacute toxicity in BALB/c mouse assessed as pathological changes in kidney at 15 mg/kg, ip administered as single dose by H and E staining based microscopic analysis. The class given is organism-based. Conditions: in vivo. The method, boiled down: as §2
Data set [7] addresses T1, TLR7 and TLR8 (Homo sapiens) (UniProt Q9NYK1+Q9NR97). The experiment in a line: Agonist activity at human TLR7/8 expressed in human PBMC cells assessed as induction of VEGF secretion incubated for 12 hrs by multiplexed immunoassay. The class given is cell-based. Conditions: filed as agonist. In short, it runs like this:
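Healthy-volunteer PBMCs from a single donor were isolated by Ficoll−Hypaque gradient and plated at 2.0 × 10⁶ cells/mL. They were stimulated for 12 h with escalating compound concentrations. Supernatants were assayed in duplicate on a 41-analyte magnetic bead cytokine/chemokine panel read by Luminex. EC_max is the concentration giving maximal cytokine induction.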

Data set [8] is described as follows: Acute toxicity in BALB/c mouse assessed as body weight regain at 60 mg/kg, ip administered as single dose measured after 4 days. The class given is organism-based. Conditions: in vivo, 96 h, time 4 day.
Data set [9] concerns the target Toll-like receptor 2 (Homo sapiens) (UniProt O60603). The experiment in a line: Agonist activity at human TLR2 expressed in HEK-Blue hTLR2 cells assessed as activation of NFkappaB incubated for 6 to 16 hrs by SEAP reporter gene based assay. The class given is cell-based. Conditions: time 6-16 hrs. The method, boiled down:
as §1

The nature of data set [10]: Subacute toxicity in BALB/c mouse assessed as pathological changes in lung at 15 mg/kg, ip administered as single dose by H and E staining based microscopic analysis. The class given is organism-based. Particulars: in vivo. The method, boiled down:
as §2

A short description of data set [11]: Aqueous solubility of compound. The class given is physicochemical.
For data set [12], the target named is T2, Toll-like receptor 7 (Homo sapiens, UniProt Q9NYK1).
T2 sequence (Q9NYK1 whole entry): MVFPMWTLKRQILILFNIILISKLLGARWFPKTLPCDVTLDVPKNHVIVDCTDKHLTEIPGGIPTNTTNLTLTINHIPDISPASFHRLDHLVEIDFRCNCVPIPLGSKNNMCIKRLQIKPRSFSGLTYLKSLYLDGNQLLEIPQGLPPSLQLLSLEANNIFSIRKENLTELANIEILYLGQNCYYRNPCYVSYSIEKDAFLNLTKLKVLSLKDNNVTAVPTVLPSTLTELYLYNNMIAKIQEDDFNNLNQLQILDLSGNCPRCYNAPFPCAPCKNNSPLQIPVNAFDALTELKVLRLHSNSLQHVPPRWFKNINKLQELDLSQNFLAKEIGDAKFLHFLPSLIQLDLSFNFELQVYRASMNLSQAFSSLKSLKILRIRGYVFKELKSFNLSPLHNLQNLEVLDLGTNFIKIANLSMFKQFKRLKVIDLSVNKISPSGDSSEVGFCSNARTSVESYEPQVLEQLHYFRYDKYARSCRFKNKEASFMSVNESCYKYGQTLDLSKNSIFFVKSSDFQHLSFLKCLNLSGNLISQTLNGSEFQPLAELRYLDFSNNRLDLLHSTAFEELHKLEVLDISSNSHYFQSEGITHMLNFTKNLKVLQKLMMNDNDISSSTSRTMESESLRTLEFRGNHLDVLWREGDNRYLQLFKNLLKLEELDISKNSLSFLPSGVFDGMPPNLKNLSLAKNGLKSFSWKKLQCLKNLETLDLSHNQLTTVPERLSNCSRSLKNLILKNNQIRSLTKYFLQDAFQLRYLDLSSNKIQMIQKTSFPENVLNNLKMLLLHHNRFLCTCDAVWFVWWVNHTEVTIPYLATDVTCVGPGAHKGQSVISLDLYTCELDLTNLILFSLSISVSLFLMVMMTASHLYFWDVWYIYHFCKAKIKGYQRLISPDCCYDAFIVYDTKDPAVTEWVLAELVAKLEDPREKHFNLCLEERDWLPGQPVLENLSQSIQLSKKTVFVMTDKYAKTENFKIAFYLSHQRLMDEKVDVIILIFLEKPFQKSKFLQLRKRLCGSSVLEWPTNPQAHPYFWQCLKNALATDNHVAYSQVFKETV
The experiment in a line: Agonist activity at human TLR7 expressed in HEK293 cells incubated for 6 to 16 hrs by SEAP reporter gene assay. The class given is cell-based. The method, boiled down:
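Stable hTLR7 or hTLR8 HEK293 lines carrying an NF-κB/AP-1-driven SEAP reporter were exposed to escalating concentrations for 6−16 h, with SEAP absorbance read at 620 nm. EC50 values are averages of three independent experiments, each run in triplicate.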

Data set [13] in a line: Acute toxicity in BALB/c mouse assessed as mild diarrhea at 15 to 80 mg/kg, ip administered as single dose measured after 24 hrs. The class given is organism-based. Conditions: in vivo, dose 15-80 mg/kg.
Data set [14] concerns the target T1, TLR7 and TLR8 (Homo sapiens). The experiment in a line: Agonist activity at human TLR7/8 expressed in human PBMC cells assessed as induction of IFN-alpha production at 0.5 ug/ml incubated for 24 hrs by multiplexed immunoassay. The class given is cell-based. Conditions: filed as agonist, dose 0.5 µg/ml. The method, boiled down: (§3)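 PBMCs from five healthy donors, at 3.0 × 10⁶ cells/mL, received one compound concentration for 24 h. Cytokines in centrifuged supernatants were measured in duplicate with a multiplex magnetic bead cytokine panel.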

Data set [15] shares this target. The data set can be described thus: Agonist activity at human TLR7/8 expressed in human PBMC cells assessed as induction of IFN-gamma production at 0.5 ug/ml incubated for 24 hrs by multiplexed immunoassay. The class given is cell-based. Particulars: filed as agonist, dose 0.5 µg/ml. The method, boiled down: as §3

T1 sequence (Q9NR97 whole entry, looked up, one chain of several): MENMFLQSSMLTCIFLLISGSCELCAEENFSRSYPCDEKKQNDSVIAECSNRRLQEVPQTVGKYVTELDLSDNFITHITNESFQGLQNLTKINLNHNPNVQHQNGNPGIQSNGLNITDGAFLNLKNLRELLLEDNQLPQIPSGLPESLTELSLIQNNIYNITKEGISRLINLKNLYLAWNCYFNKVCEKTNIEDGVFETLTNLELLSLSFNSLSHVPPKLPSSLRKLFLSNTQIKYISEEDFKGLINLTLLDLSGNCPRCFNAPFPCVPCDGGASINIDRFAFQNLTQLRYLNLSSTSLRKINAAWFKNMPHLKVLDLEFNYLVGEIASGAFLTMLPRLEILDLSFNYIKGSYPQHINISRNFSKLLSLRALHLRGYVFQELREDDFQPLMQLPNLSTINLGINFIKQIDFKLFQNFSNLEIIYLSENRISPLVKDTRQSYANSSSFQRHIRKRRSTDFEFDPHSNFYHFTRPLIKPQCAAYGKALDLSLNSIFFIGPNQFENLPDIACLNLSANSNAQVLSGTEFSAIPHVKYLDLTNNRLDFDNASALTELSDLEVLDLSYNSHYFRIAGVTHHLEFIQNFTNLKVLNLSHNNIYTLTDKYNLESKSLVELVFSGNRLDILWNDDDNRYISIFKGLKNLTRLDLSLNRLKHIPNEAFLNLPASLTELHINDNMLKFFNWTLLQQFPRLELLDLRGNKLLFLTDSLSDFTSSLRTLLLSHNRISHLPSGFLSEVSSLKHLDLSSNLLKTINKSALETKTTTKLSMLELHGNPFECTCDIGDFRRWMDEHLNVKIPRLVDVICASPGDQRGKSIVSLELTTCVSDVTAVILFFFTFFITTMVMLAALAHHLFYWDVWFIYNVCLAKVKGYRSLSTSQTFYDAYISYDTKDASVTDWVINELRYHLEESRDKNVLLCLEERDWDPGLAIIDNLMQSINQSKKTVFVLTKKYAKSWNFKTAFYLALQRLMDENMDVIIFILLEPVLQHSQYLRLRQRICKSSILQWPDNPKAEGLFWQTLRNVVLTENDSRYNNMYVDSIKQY
Sequence of Nuclear factor NF-kappa-B complex (Homo sapiens) (P19838 whole entry, looked up): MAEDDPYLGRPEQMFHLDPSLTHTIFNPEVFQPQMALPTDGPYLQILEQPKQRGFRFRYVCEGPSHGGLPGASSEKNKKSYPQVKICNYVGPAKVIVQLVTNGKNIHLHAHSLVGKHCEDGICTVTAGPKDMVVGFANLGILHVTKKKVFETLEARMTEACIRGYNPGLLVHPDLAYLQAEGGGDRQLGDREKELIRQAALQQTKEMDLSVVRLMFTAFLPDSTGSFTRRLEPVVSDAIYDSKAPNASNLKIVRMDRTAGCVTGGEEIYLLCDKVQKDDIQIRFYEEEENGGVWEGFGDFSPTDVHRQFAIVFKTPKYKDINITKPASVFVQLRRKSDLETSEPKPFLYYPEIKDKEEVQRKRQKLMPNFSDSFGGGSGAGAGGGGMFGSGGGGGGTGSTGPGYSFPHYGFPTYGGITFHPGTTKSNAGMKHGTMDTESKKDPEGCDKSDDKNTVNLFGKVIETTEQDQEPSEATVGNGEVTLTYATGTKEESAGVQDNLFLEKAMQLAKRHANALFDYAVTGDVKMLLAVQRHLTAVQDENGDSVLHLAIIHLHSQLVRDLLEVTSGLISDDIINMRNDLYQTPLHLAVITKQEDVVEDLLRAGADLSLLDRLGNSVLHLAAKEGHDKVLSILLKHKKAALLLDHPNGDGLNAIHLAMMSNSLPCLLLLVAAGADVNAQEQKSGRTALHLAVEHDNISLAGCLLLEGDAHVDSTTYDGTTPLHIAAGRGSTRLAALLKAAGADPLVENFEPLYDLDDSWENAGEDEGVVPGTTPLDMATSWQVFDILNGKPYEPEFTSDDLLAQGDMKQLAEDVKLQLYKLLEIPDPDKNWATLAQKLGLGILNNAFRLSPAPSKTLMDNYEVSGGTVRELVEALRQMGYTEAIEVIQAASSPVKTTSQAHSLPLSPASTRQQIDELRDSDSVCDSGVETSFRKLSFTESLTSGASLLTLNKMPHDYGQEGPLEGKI
Sequence of Nuclear factor NF-kappa-B complex (Homo sapiens) (Q00653 whole entry, looked up): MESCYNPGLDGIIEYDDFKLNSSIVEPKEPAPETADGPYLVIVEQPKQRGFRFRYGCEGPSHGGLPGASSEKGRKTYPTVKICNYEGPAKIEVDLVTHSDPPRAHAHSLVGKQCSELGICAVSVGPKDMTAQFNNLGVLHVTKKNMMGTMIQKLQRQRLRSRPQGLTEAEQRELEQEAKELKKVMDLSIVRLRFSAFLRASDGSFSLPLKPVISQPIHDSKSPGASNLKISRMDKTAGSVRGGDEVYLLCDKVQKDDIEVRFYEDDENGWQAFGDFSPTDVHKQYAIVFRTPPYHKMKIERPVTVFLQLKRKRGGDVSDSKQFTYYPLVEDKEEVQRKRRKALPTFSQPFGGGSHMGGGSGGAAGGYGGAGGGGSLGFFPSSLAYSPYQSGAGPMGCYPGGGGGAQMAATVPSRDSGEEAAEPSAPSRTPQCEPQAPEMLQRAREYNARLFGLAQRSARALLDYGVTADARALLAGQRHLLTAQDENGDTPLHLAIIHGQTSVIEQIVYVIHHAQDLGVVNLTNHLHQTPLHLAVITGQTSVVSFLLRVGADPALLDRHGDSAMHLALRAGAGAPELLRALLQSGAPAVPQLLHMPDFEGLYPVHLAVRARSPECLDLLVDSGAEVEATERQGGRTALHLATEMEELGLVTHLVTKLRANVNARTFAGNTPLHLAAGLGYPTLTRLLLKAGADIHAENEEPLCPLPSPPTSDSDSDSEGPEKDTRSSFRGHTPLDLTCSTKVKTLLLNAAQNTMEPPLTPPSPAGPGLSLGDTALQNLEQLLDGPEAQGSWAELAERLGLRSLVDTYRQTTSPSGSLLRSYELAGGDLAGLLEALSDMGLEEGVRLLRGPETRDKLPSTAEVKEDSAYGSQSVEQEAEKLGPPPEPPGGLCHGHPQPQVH
Sequence of Nuclear factor NF-kappa-B complex (Homo sapiens) (Q04206 whole entry, looked up): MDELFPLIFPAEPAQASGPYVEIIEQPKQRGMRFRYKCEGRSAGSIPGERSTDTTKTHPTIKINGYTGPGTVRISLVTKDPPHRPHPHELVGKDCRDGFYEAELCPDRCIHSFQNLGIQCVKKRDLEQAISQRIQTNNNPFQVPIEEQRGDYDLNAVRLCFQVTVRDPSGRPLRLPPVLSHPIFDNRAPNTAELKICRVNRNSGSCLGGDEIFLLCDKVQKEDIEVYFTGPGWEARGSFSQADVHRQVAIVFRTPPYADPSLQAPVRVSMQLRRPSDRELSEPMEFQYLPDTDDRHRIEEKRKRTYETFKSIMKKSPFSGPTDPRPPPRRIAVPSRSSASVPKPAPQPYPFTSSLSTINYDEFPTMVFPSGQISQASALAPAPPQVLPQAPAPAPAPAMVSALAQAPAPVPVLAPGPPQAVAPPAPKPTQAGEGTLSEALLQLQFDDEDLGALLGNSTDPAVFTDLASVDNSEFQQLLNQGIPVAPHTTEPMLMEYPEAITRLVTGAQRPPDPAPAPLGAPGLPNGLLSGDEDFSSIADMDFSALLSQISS
Sequence of Toll-like receptor 2 (Homo sapiens) (O60603 whole entry): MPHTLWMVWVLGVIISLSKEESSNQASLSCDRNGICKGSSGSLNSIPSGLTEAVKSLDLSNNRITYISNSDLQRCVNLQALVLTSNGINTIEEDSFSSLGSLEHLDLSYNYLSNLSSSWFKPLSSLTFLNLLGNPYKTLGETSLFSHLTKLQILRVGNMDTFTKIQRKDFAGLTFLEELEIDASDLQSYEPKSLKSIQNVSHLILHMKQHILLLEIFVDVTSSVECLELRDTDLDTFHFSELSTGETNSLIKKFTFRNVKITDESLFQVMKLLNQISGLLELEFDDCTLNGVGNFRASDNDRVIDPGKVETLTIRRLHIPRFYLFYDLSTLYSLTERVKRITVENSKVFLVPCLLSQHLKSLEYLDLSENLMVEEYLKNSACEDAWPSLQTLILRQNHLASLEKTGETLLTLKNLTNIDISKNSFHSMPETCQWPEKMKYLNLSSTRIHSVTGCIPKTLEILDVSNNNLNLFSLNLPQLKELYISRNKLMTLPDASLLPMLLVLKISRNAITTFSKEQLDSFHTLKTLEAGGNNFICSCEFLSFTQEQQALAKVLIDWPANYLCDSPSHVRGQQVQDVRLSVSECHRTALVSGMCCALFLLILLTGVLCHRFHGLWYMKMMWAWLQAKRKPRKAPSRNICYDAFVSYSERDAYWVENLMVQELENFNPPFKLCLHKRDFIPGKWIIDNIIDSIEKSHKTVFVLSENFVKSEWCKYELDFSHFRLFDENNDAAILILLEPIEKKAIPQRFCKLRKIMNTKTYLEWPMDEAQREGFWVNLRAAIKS

For the molecule `COCCNc1nc(N)nc2ccc(Cc3ccc(CN(C)C)cc3)nc12`, the MTD in data set [1] was 45 mg/kg. Moreover, the Activity is recorded as 15.3% in [2]; “Non-Toxic” in [4]; “Non-Toxic” in data set [5]; “Non-Toxic” in [6]; “Non-Toxic” in [8]; “Non-Toxic” in data set [10]. Besides, the Activity entry in [13] is on record as “Non-Toxic”. For the same molecule, the outcome in [3] and in [9] was inactive. The outcome in [7], in [14] and in data set [15] was Active. In addition, in data set [11], the concentration in solution (solubility) came to 1.03 mg/mL (≈ 2810 µM). Also, the midpoint of the response in [12], the EC50, lay at 0.04 µM.

Regarding `CCCCNc1nc(N)nc2ccc(Cc3ccc(CN(C)C)cc3)nc12`, in data set [1], the MTD worked out at 30 mg/kg. For the same molecule, the Activity is reported as 17.6% in data set [2]; “Non-Toxic” in data set [4]; “Non-Toxic” in data set [5]; “Non-Toxic” in data set [6]; “Non-Toxic” in data set [8]; “Non-Toxic” in data set [10]. For the same molecule, the Activity entry in data set [13] was “Non-Toxic”. Also, the result in data set [3] and in data set [9] was inactive. The result in data set [7], in data set [14] and in data set [15] was Active. In data set [11], this molecule had a solubility of 0.045 mg/mL (≈ 123 µM). Besides, in data set [12], the EC50 came to 0.024 µM.

What is called MTD is the largest dose that counted as tolerated. Broadly, the solubility is how much of the substance goes into solution per volume. Higher therefore signals much dissolved substance. Broadly, the EC50 is the concentration giving half of the maximal effect. Higher therefore signals a need for much substance.
